The values below come from ChEMBL document CHEMBL1124901 (J Med Chem, 1990).

One data set addresses Dopamine receptor. In words: In vitro inhibition of [3H]spiperone binding to Dopamine receptor D2 in Macaca nemestrina striatal membranes. More on the design: species or system Striatum, Membrane. In a few lines: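 Caudate tissue from adult Macaca nemestrina brains, homogenized in ice-cold 50 mM potassium phosphate pH 7.4, washed twice by centrifugation at 30000g and stored at -70 °C. Assay used 25-50 µg protein in 50 mM Tris-HCl, 120 mM NaCl, 5 mM CaCl2, 1 mM MgCl2, pH 7.4, with 0.2 nM [3H]spiperone for 30 min at 37 °C. Bound ligand was collected by filtration and counted by scintillation. Nonspecific binding was defined with 1 µM cis-flupenthixol. Ki was taken from competitive displacement.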

A short description of data set [1]: Partition coefficient (logP). The conditions noted are these: octanol/water. In kind it is physicochemical.
The subject of data set [2] is Rattus norvegicus. Put plainly: In vivo tissue biodistribution behavior of high specific activity was determined in rat bone at 30 min postinjection of radiolabeled compound. In kind it is ADME, organism-based, Bone element. The note with it: 0.5 h. In a few lines:
(§1)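 Female Sprague-Dawley rats (200-250 g) under light ether anesthesia received 50-100 µCi of the 18F-labelled ligand (>1000 Ci/mmol) in 0.2 mL buffered saline into the femoral vein. Food and water were free until decapitation. Blood was drawn by cardiac puncture and the femur and brain regions were taken. Tissues were weighed and gamma counted. Values are %ID/g, mean ± SD of 4-5 rats.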

Data set [3] relates to Rattus norvegicus. Put plainly: In vivo tissue biodistribution behavior of high specific activity was determined in rat cerebellum at 30 min postinjection of radiolabeled compound. It is filed as ADME, organism-based. The conditions noted are these: 0.5 h. In a few lines:
as §1

The test system of data set [4] is Rattus norvegicus. Put plainly: In vivo tissue biodistribution behavior of high specific activity was determined in rat striatum at 30 min postinjection of radiolabeled compound. In kind it is ADME, organism-based. The note with it: 0.5 h. In a few lines:
as §1

Data set [5] deals with Rattus norvegicus. In words: In vivo tissue biodistribution behavior of high specific activity was determined in rat whole brain at 30 min postinjection of radiolabeled compound. The note with it: 0.5 h. It is filed as ADME, organism-based. In outline: as §1
The subject of data set [6] is Rattus norvegicus. In words: In vivo tissue biodistribution behavior of high specific activity was determined in rat cerebellum at 5 min postinjection of radiolabeled compound. It is filed as ADME, organism-based. In outline:
as §1

The subject of data set [7] is Rattus norvegicus. Put plainly: In vivo tissue biodistribution behavior of high specific activity was determined in rat blood at 30 min postinjection of radiolabeled compound. It is filed as ADME, organism-based. The conditions noted are these: 0.5 h. In outline: as §1
The test system of data set [8] is Rattus norvegicus. Put plainly: In vivo tissue biodistribution behavior of high specific activity was determined in rat blood at 5 min postinjection of radiolabeled compound. In kind it is ADME, organism-based. In outline:
as §1

For data set [9], the system named is Rattus norvegicus. In words: In vivo tissue biodistribution behavior of high specific activity was determined in rat bone at 5 min postinjection of radiolabeled compound. In kind it is ADME, organism-based, Bone element. In a few lines:
as §1

In data set [10] the test system is Rattus norvegicus. In words: In vivo tissue biodistribution behavior of high specific activity was determined in rat whole brain at 5 min postinjection of radiolabeled compound. In kind it is ADME, organism-based. In a few lines:
as §1

Data set [11] deals with Rattus norvegicus. In words: In vivo tissue biodistribution behavior of high specific activity was determined in rat striatum at 5 min postinjection of radiolabeled compound. In kind it is ADME, organism-based. In a few lines: as §1
The subject of data set [12] is Rattus norvegicus. Put plainly: In vivo tissue biodistribution behavior of high specific activity was determined in rat blood at 60 min postinjection of radiolabeled compound. The note with it: 1 h. It is filed as ADME, organism-based. In a few lines: as §1
In data set [13] the test system is Rattus norvegicus. Put plainly: In vivo tissue biodistribution behavior of high specific activity was determined in rat bone at 60 min postinjection of radiolabeled compound. In kind it is ADME, organism-based, Bone element. The note with it: 1 h. In a few lines: as §1
Data set [14] deals with Rattus norvegicus. Put plainly: In vivo tissue biodistribution behavior of high specific activity was determined in rat striatum at 60 min postinjection of radiolabeled compound. The conditions noted are these: 1 h. In kind it is ADME, organism-based. In outline: as §1
For data set [15], the system named is Rattus norvegicus. In words: In vivo tissue biodistribution behavior of high specific activity was determined in rat whole brain at 60 min postinjection of radiolabeled compound. It is filed as ADME, organism-based. The note with it: 1 h. In outline: as §1
Data set [16] has as its system Rattus norvegicus. In words: In vivo tissue biodistribution behavior of high specific activity was determined in rat cerebellum at 60 min postinjection of radiolabeled compound. It is filed as ADME, organism-based. The conditions noted are these: 1 h. In a few lines:
as §1

A short description of data set [17]: In vivo tissue biodistribution behavior of high specific activity was determined in whole brain at 60 min postinjection of radiolabeled compound. In kind it is ADME, organism-based. The conditions noted are these: 1 h. In a few lines: as §1
Data set [18] in a line: Dissociation constant of the compound; value ranges from 0.81-1.2 nM. It is filed as physicochemical.

For orientation: Ki means the equilibrium dissociation constant of an inhibitor or competing ligand from its target. Low values mean higher affinity, high ones lower affinity. The logP is a log measure of how a compound divides between an organic and an aqueous phase. A high value points to higher lipophilicity. `COc1c(Cl)cc(Cl)c(O)c1C(=O)NC[C@H]1CCCN1CCC(C)F` (stereo not given in full) came in with a Ki on Dopamine receptor of 2620 nM. The compound further registered a lipophilicity (logP) in [1] of 1.5.
As for `COc1c(Cl)cc(Cl)c(O)c1C(=O)NC[C@@H]1CCCN1CC[18F]`, the Tissue concentration was determined as 0.23 % injected dose g-1 in the data set on Rattus norvegicus [2]; 0.05 % injected dose g-1 with Rattus norvegicus [3]; 0.09 % injected dose g-1 with Rattus norvegicus [4]; 0.06 % injected dose g-1 in the data set with Rattus norvegicus [5]; 0.42 % injected dose g-1 in the data set on Rattus norvegicus [6]; 0.07 % injected dose g-1 in the data set with Rattus norvegicus [7]. In addition, the Tissue concentration in the data set with Rattus norvegicus [8] is 0.16 % injected dose g-1; in the data set with Rattus norvegicus [9] it was 0.2 % injected dose g-1; in the data set with Rattus norvegicus [10], 0.52 % injected dose g-1; in the data set on Rattus norvegicus [11], 0.62 % injected dose g-1.
`COc1c(Cl)cc(Cl)c(O)c1C(=O)NC[C@@H]1CCCN1CCCC[18F]`: the Tissue concentration in the data set with Rattus norvegicus [2] amounted to 0.24 % injected dose g-1; in the data set on Rattus norvegicus [12], 0.06 % injected dose g-1; in the data set on Rattus norvegicus [3], 0.08 % injected dose g-1; with Rattus norvegicus [4], 0.12 % injected dose g-1; in the data set with Rattus norvegicus [13], 0.39 % injected dose g-1; in the data set with Rattus norvegicus [5], 0.1 % injected dose g-1. Also, the Tissue concentration in the data set with Rattus norvegicus [14] is 0.09 % injected dose g-1; in the data set on Rattus norvegicus [6], 0.58 % injected dose g-1; in the data set on Rattus norvegicus [7] it was 0.09 % injected dose g-1; in the data set on Rattus norvegicus [8] it was 0.21 % injected dose g-1; with Rattus norvegicus [9] it was 0.22 % injected dose g-1; in the data set with Rattus norvegicus [15] it was 0.06 % injected dose g-1. The Tissue concentration was found to be 0.71 % injected dose g-1 in the data set with Rattus norvegicus [10], 0.87 % injected dose g-1 with Rattus norvegicus [11] and 0.05 % injected dose g-1 in the data set with Rattus norvegicus [16].
In the case of `COc1c(Cl)cc(Cl)c(O)c1C(=O)NC[C@@H]1CCCN1CCC[18F]`, the Tissue concentration worked out at 0.34 % injected dose g-1 in the data set on Rattus norvegicus [2]; 0.05 % injected dose g-1 with Rattus norvegicus [12]; 0.09 % injected dose g-1 in the data set on Rattus norvegicus [3]; 0.13 % injected dose g-1 with Rattus norvegicus [4]; 0.54 % injected dose g-1 in the data set with Rattus norvegicus [13]; 0.11 % injected dose g-1 with Rattus norvegicus [5]. The Tissue concentration was 0.07 % injected dose g-1 in the data set with Rattus norvegicus [14]; 0.98 % injected dose g-1 in the data set with Rattus norvegicus [6]; 0.1 % injected dose g-1 in the data set on Rattus norvegicus [7]; 0.04 % injected dose g-1 in [17]; 0.26 % injected dose g-1 with Rattus norvegicus [8]; 0.28 % injected dose g-1 in the data set on Rattus norvegicus [9]. Further, the Tissue concentration turned out to be 1.16 % injected dose g-1 with Rattus norvegicus [10], 1.5 % injected dose g-1 in the data set on Rattus norvegicus [11] and 0.03 % injected dose g-1 in the data set with Rattus norvegicus [16].
Consider `COc1c(Cl)cc(Cl)c(O)c1C(=O)NC[C@@H]1CCCN1CCF`, for which the Ki at Dopamine receptor came out at 159 nM. The same compound yielded a logP in [1] of 0.55.
The compound `CCCCN1CCC[C@H]1CNC(=O)c1c(O)c(Cl)cc(Cl)c1OC` showed a Ki at Dopamine receptor of 41.1 nM. Also, the logP in data set [1] is 2.28.
`COc1c(Cl)cc(Cl)c(O)c1C(=O)NC[C@@H]1CCCN1CCC(C)F` (stereo not given in full) returned a Ki at Dopamine receptor of 2610 nM. In addition, in data set [1], the log partition coefficient (logP) is 1.5.
Compound `COc1c(Cl)cc(Cl)c(O)c1C(=O)NC[C@@H]1CCCN1CCCCF` gave an inhibition constant (Ki) at Dopamine receptor of 88.5 nM. This compound also registered a lipophilicity (logP) in [1] of 1.6.
Consider `CCCN1CCC[C@H]1CNC(=O)c1c(O)c(Cl)cc(Cl)c1OC`, for which, on Dopamine receptor, the inhibition constant Ki is 17.3 nM. Moreover, the logP in data set [1] was 1.75.
`COc1c(Cl)cc(Cl)c(O)c1C(=O)NC[C@@H]1CCCN1CCCF` gave a Ki on Dopamine receptor of 130 nM. Besides, the log partition coefficient (logP) in data set [1] came out at 1.07.
For orientation: Kd means the equilibrium constant for the complex coming apart. In turn, `CCN1CCC[C@H]1CNC(=O)c1c(O)c(Cl)cc(Cl)c1OC` [RACLOPRIDE] gave a Kd in [18] of 0.81 nM.
